The test system of assay [1] is Jurkat. In words: Inhibitory concentration required to reduce human Jurkat leukemia (JLC sensitive, wild type) cell number to 50% of control cultures. In kind it is functional, cell-based.
The next assay concerns LLTC cell line. In words: Inhibitory concentration required to reduce Lewis lung carcinoma cell number to 50% of control cultures. The format is functional, cell-based. The following applies: Mus musculus. Summed up: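 Lewis lung carcinoma cells seeded at 10³ per well and exposed to drug for 4 days. Growth read by sulforhodamine assay; IC50 is the drug concentration (nM) that cuts cell number to 50% of control cultures. Value is the mean of at least two independent determinations done in duplicate; coefficient of variation 7.9–8.5%.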

A further assay deals with P388. In words: Inhibitory concentration required to reduce murine p388 leukemia cell number to 50% of control cultures. To be noted: Mus musculus. In kind it is functional, cell-based.
Assay [2] deals with Jurkat. The experiment in a line: Ratio of IC50 of mutant Jurkat leukemia (JLD) to the IC50 of Jurkat leukemia (JLC sensitive, wild type). In kind it is functional, Homo sapiens. Summed up: (§1)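 Jurkat lines were each plated at 3.75 × 10³ per well and grown 4 days with drug: parental JL_C, amsacrine-resistant JL_A and doxorubicin-resistant JL_D. Growth was read by sulforhodamine assay. IC50 is the concentration giving 50% of control cell number. Ratio is IC50 in JL_A or JL_D divided by IC50 in JL_C.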

The test system of assay [3] is Jurkat. In words: Ratio of IC50 of Jurkat leukemia amsacrine (JLA) to the IC50 of Jurkat leukemia (JLC sensitive, wild type). In kind it is functional, Homo sapiens. The method in brief: as §1

37 compounds from ChEMBL document CHEMBL1130207, “Structure-activity relationships for acridine-substituted analogues of the mixed topoisomerase I/II inhibitor N-[2-(dimethylamino)ethyl]acridine-4-carboxamide” (J Med Chem, 1997) can be followed below.

One may read the IC50 as the concentration needed to halve the response being measured.

For `CN(C)CCNC(=O)c1cccc2cc3cccc(N(C)C)c3nc12`, the IC50 amounted to 5.71 µM in the assay with Jurkat [1], 4.13 µM with LLTC cell line and 1.2 µM in the assay on P388. The results for the Ratio with Jurkat [2] and in the assay with Jurkat [3] were 0.9 and 0.85, respectively.
For `CC(C)c1ccc2nc3c(C(=O)NCCN(C)C)cccc3cc2c1` the same measures were 7 µM, 5.82 µM, 3.7 µM, 1.2 and 0.9.
For the compound `CN(C)CCNC(=O)c1cccc2cc3cccnc3nc12`, the half-inhibitory concentration (IC50) in the assay with Jurkat [1] came out at 1.42 µM; in the assay on LLTC cell line it was 0.452 µM; in the assay with P388, 0.34 µM. Also, the Ratio with Jurkat [2] is on record as 1.2; in the assay on Jurkat [3] it was 1.1.
The like results for `CCc1ccc2nc3c(C(=O)NCCN(C)C)cccc3cc2c1` were, in that order, 1.84 µM, 0.346 µM, 0.24 µM, 1.85 and 1.55.
For `CC(C)c1cccc2cc3cccc(C(=O)NCCN(C)C)c3nc12` the same measures were 2.5 µM, 0.832 µM, 0.65 µM, 1 and 1.
In the case of `COc1ccc2cc3cccc(C(=O)NCCN(C)C)c3nc2c1`, the values for the IC50 in the assay with Jurkat [1], with LLTC cell line and in the assay with P388 were 0.58 µM, 0.281 µM and 0.16 µM, respectively. Besides, the Ratio in the assay on Jurkat [2] and in the assay on Jurkat [3] was 1.1 in each case.
In the case of `CN(C)CCNC(=O)c1cccc2cc3cc(Br)ccc3nc12`, the figures for the IC50 in the assay with Jurkat [1], in the assay with LLTC cell line and in the assay with P388 were 0.756 µM, 0.447 µM and 0.087 µM, respectively. The Ratio in the assay on Jurkat [2] came to 1; in the assay on Jurkat [3], 0.8.
The like results for `CN(C)CCNC(=O)c1cccc2cc3cccc(Br)c3nc12` were, in that order, 0.026 µM, 0.0062 µM, 0.0038 µM, 4.9 and 3.8.
Consider `CN(C)CCNC(=O)c1cccc2c(-c3ccccc3)c3ccccc3nc12`, for which the IC50 was 2.7 µM in the assay with Jurkat [1], 1.2 µM in the assay on LLTC cell line and 4.1 µM in the assay on P388. Further, the figures for the Ratio in the assay on Jurkat [2] and in the assay on Jurkat [3] were 1.1 and 0.8, respectively.
Turning to `CN(C)CCNC(=O)c1cccc2cc3ccc(C(F)(F)F)cc3nc12`, the 50% inhibitory concentration (IC50) with Jurkat [1] is 1.35 µM; in the assay on LLTC cell line, 1.75 µM; with P388 it was 1.13 µM. For the same compound, the Ratio turned out to be 1 with Jurkat [2] and 0.9 with Jurkat [3].
In the case of `CN(C)CCNC(=O)c1ccc2nc3c(C(=O)NCCN(C)C)cccc3cc2c1`, the 50% inhibitory concentration (IC50) in the assay on Jurkat [1] stood at 1.12 µM; in the assay with LLTC cell line it was 2.83 µM; with P388, 0.89 µM. Also, the Ratio with Jurkat [2] was 1; with Jurkat [3], 0.6.
For `CN(C)CCNC(=O)c1cccc2cc3cccc(F)c3nc12` the same measures were 0.103 µM, 0.021 µM, 0.014 µM, 5.6 and 4.5.
Take `COc1cccc2c1C(=O)c1c(O)c3c(c(O)c1C2=O)C[C@@](O)(C(=O)CO)C[C@@H]3O[C@H]1C[C@H](N)[C@H](O)[C@H](C)O1` [DOXORUBICIN]: the concentration for half-maximal inhibition (IC50) came out at 0.0096 µM in the assay with Jurkat [1], 0.022 µM in the assay on LLTC cell line and 0.015 µM in the assay on P388. For the same compound, the Ratio with Jurkat [2] was determined as 12.7; with Jurkat [3], 4.39.
With `CN(C)CCNC(=O)c1cccc2cc3cccc(-c4ccccc4)c3nc12`, the IC50 was 1.67 µM with Jurkat [1], 0.706 µM in the assay on LLTC cell line and 0.25 µM in the assay on P388. Further, the Ratio with Jurkat [2] is on record as 1.4; in the assay with Jurkat [3], 1.55.
For `CN(C)CCNC(=O)c1cccc2cc3cc(-c4ccccc4)ccc3nc12` the same measures were 0.24 µM, 0.168 µM, 0.094 µM, 6.5 and 3.
`CN(C)CCNC(=O)c1cccc2cc3cc(C(C)(C)C)ccc3nc12`: the IC50 is 4.39 µM in the assay on Jurkat [1], 4.59 µM with LLTC cell line and 6.3 µM with P388. Further, the Ratio in the assay on Jurkat [2] came out at 1.2; with Jurkat [3], 1.1.
In the case of `CN(C)CCNC(=O)c1cccc2cc3cc(Cl)ccc3nc12`, the half-maximal inhibitory concentration (IC50) in the assay with Jurkat [1] was found to be 0.753 µM; with LLTC cell line, 0.469 µM; in the assay on P388 it was 0.25 µM. For the same compound, the Ratio amounted to 1 with Jurkat [2] and 0.8 in the assay with Jurkat [3].
On to `CN(C)CCNC(=O)c1cccc2cc3cc(C(F)(F)F)ccc3nc12`, for which the concentration for half-maximal inhibition (IC50) came to 6.39 µM with Jurkat [1], 5.95 µM in the assay with LLTC cell line and 8.6 µM in the assay on P388. The figures for the Ratio in the assay with Jurkat [2] and with Jurkat [3] were 1 and 0.8, respectively.
Take `CN(C)CCNC(=O)c1cccc2cc3cc(O)ccc3nc12`: the IC50 with Jurkat [1] is 0.508 µM; in the assay with LLTC cell line, 0.469 µM; with P388 it was 0.17 µM. The Ratio in the assay with Jurkat [2] was found to be 3; with Jurkat [3] it was 2.5.
The like results for `CN(C)CCNC(=O)c1cccc2cc3cccc(C(F)(F)F)c3nc12` were, in that order, 0.075 µM, 0.017 µM, 0.018 µM, 5 and 4.4.
As to `Cc1c2ccccc2nc2c(C(=O)NCCN(C)C)cccc12`, the IC50 in the assay with Jurkat [1] came to 0.436 µM; in the assay with LLTC cell line, 0.161 µM; with P388, 0.15 µM. Moreover, the results for the Ratio in the assay on Jurkat [2] and in the assay on Jurkat [3] were 1 and 0.85, respectively.
Consider `Cc1cccc2nc3c(C(=O)NCCN(C)C)cccc3cc12`, for which the IC50 with Jurkat [1] was determined as 1.06 µM; with LLTC cell line, 0.372 µM; in the assay with P388, 0.25 µM. In addition, the Ratio worked out at 1.05 in the assay on Jurkat [2] and 0.95 in the assay with Jurkat [3].
On to `Cc1ccc2nc3c(C(=O)NCCN(C)C)cccc3cc2c1`, for which the IC50 with Jurkat [1] was 1.35 µM; in the assay with LLTC cell line it was 0.735 µM; in the assay with P388, 0.33 µM. For the same compound, the Ratio in the assay on Jurkat [2] is on record as 1.1; in the assay on Jurkat [3], 1.
On to `COc1ccc2nc3c(C(=O)NCCN(C)C)cccc3cc2c1`, for which the IC50 in the assay with Jurkat [1] was found to be 1.59 µM; in the assay on LLTC cell line, 0.81 µM; in the assay with P388, 0.58 µM. In addition, the Ratio in the assay with Jurkat [2] amounted to 1.1; in the assay with Jurkat [3] it was 1.
As to `Cc1ccc2cc3cccc(C(=O)NCCN(C)C)c3nc2c1`, the results for the IC50 with Jurkat [1], in the assay with LLTC cell line and in the assay with P388 were 0.625 µM, 0.176 µM and 0.096 µM, respectively. Further, the Ratio in the assay with Jurkat [2] is on record as 1.5; in the assay with Jurkat [3], 1.3.
For `CN(C)CCNC(=O)c1cccc2cc3ccccc3nc12` the same measures were 0.58 µM, 0.189 µM, 0.098 µM, 2.3 and 1.9.
For `CN(C)CCNC(=O)c1cccc2cc3ccc(Br)cc3nc12` the same measures were 0.446 µM, 0.23 µM, 0.16 µM, 1.1 and 0.9.
In the case of `CN(C)CCNC(=O)c1cccc2cc3cc(F)ccc3nc12`, the IC50 in the assay with Jurkat [1] came to 0.424 µM; in the assay on LLTC cell line, 0.158 µM; with P388 it was 0.055 µM. In addition, the values for the Ratio in the assay on Jurkat [2] and with Jurkat [3] were 2.1 and 1.8, respectively.
With `COc1cc(NS(C)(=O)=O)ccc1Nc1c2ccccc2nc2ccccc12` [AMSACRINE], the 50% inhibitory concentration (IC50) was 0.037 µM in the assay with Jurkat [1], 0.012 µM in the assay on LLTC cell line and 0.02 µM with P388. Also, the Ratio with Jurkat [2] amounted to 73.7; in the assay with Jurkat [3], 84.9.
For `COc1cccc2cc3cccc(C(=O)NCCN(C)C)c3nc12` the same measures were 0.111 µM, 0.036 µM, 0.026 µM, 5.6 and 4.9.
For the compound `CN(C)CCNC(=O)c1cccc2cc3ccc(F)cc3nc12`, the IC50 is 0.455 µM with Jurkat [1], 0.122 µM in the assay on LLTC cell line and 0.049 µM with P388. The Ratio came out at 1.9 in the assay with Jurkat [2] and 1.5 in the assay on Jurkat [3].
Turning to `CN(C)CCNC(=O)c1cccc2cc3cc(N(C)C)ccc3nc12`, the IC50 came out at 2.48 µM in the assay on Jurkat [1], 1.68 µM with LLTC cell line and 1.1 µM in the assay on P388. Also, the Ratio with Jurkat [2] and in the assay with Jurkat [3] was 1.8 throughout.
In the case of `CN(C)CCNC(=O)c1cccc2cc3cccc(Cl)c3nc12`, the results for the half-maximal inhibitory concentration (IC50) in the assay on LLTC cell line and in the assay on P388 were 0.036 µM and 0.0065 µM, respectively. Moreover, in the assay with Jurkat [3], the Ratio amounted to 4.2.
Turning to `CCc1cccc2cc3cccc(C(=O)NCCN(C)C)c3nc12`, the half-maximal inhibitory concentration (IC50) in the assay with Jurkat [1] was 0.137 µM; with LLTC cell line, 0.02 µM; in the assay on P388 it was 0.018 µM. Further, the Ratio is reported as 4.4 in the assay on Jurkat [2] and 4.1 in the assay on Jurkat [3].
For the compound `CN(C)CCNC(=O)c1cccc2cc3ccc(Cl)cc3nc12`, the half-inhibitory concentration (IC50) worked out at 0.397 µM with Jurkat [1], 0.156 µM in the assay on LLTC cell line and 0.125 µM with P388. In addition, the results for the Ratio with Jurkat [2] and with Jurkat [3] were 1.3 and 1.1, respectively.
The like results for `CN(C)CCNC(=O)c1cccc2cc3c(Cl)cccc3nc12` were, in that order, 0.919 µM, 0.258 µM, 0.12 µM, 1.3 and 1.25.
For `CN(C)CCNC(=O)c1cccc2cc3ccc(N(C)C)cc3nc12` the same measures were 0.212 µM, 0.272 µM, 0.26 µM, 0.85 and 0.6.
